From ChEMBL document CHEMBL4477165, “Eremophilane-Type Sesquiterpenoids from an Acremonium sp. Fungus Isolated from Deep-Sea Sediments” (J Nat Prod, 2016)

Assays:
[1] = Cytotoxicity against mouse RAW264.7 cells assessed as cell survival at 50 uM after 24 hrs by MTT assay; type: cell-based; conditions: read-out: Survival
Method in brief: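 RAW 264.7 mouse macrophages in DMEM with 10% FBS, penicillin and streptomycin, at 37 °C under 5% CO2. Seeded at 5 × 10^3 cells/well for 24 h, then exposed 24 h to samples at 50 μM final (1% DMSO; vehicle and cell-free blanks). MTT added, 4 h, medium replaced with DMSO, absorbance read at 490 nm.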

[2] = Cytotoxicity against mouse RAW264.7 cells assessed as reduction in cell viability after 24 hrs by MTT assay; type: cell-based
Method in brief: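 MTT viability test in RAW 264.7 cells plated at 5 × 10^3 per well for 24 h. Cells were treated with sample at final 50 μM in 1% DMSO for 24 h. 1% DMSO served as vehicle control and cell-free medium as blank. MTT was added for 4 h, formazan dissolved in DMSO, and absorbance read at 490 nm.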

RAW264.7 [3] = test: Antiinflammatory activity in mouse RAW264.7 cells assessed as inhibition of LPS-induced NO production at 50 uM by Griess assay; type: functional
Method in brief: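 RAW 264.7 cells grown in DMEM with 10% FBS, penicillin/streptomycin, 37 °C, 5% CO2. Seeded 5 × 10^4 cells/well for 24 h, then given sample (final 50 μM, 1% DMSO) plus 2 μg/mL LPS for 24 h. Supernatant mixed with Griess reagents I and II, absorbance read at 540 nm. % inhibition computed against LPS-only (model) and no-LPS (blank) wells.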

[4] = Inhibition of NF-kappaB (unknown origin) expressed in mouse RAW264.7 cells pretreated for 1 hr followed by stimulation with LPS measured after 6 hrs by luciferase reporter gene assay; type: cell-based
Method in brief: (§1)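 RAW 264.7 cells stably carrying a pNF-κB-Luc reporter, kept in DMEM/10% FBS with geneticin 500 μg/mL, 37 °C. Pretreated 1 h with sample (0.78–200 μM) and then stimulated with E. coli 055:B5 LPS for 6 h. […] Triplicates, mean ± SD; IC50 by sigmoidal nonlinear regression.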

RAW264.7 [5] = test: Antiinflammatory activity in mouse RAW264.7 cells assessed as inhibition of LPS-induced NO production by Griess assay; type: functional, cell-based
Method in brief: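 RAW 264.7 cells in DMEM/10% FBS seeded at 5 × 10^4 per well for 24 h. Samples added in DMSO (1% final) together with 2 μg/mL LPS and incubated 24 h. Nitrite read at 540 nm by Griess reagent.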

RAW264.7 [6] = test: Inhibition of NF-kappaB (unknown origin) expressed in mouse RAW264.7 cells at 50 uM pretreated for 1 hr followed by stimulation with LPS measured after 6 hrs by luciferase reporter gene assay; type: cell-based; method in brief: as §1

Row | Structure (SMILES) | viability at 24 h, 50 µM [1] [%] | CC50 at 24 h [2] [µM] | inhibition at 50 µM (RAW264.7 [3]) [%] | IC50 [4] [µM] | IC50 (RAW264.7 [5]) [µM] | inhibition (RAW264.7 [6]) [%]
1 | C=C(CO)[C@@H]1C[C@@]2(C)C(=CC(=O)C[C@@H]2C)C[C@H]1O | > 90 | > 50 | 7 | – | – | –
2 | CC1=C2C[C@@]3(C)C(=C[C@H](O)[C@@H](O)[C@@H]3C)C=C2OC1=O | > 90 | > 50 | 21 | – | – | –
3 | CC1=C2C[C@@]3(C)C(=C[C@@H](O)[C@H](O)[C@@H]3C)C=C2OC1=O | > 90 | > 50 | 11 | – | – | –
4 | CC(=O)O[C@H]1[C@H](O)C=C2C=C3OC(=O)C(C)=C3C[C@]2(C)[C@H]1C | > 90 | > 50 | 36 | – | – | –
5 | S=C(S)N1CCCC1 [PYRROLIDINE DITHIOCARBAMATE] | – | – | – | 37 | – | –
6 | C/C=C/CCC(=O)O[C@H]1C=CC2=CC(=O)/C(=C(\C)C(=O)O)C[C@]2(C)[C@H]1C | > 90 | > 50 | 46 | – | 45 | –
7 | C=C(C(=O)O)[C@@H]1C[C@@]2(C)C(=CC1=O)C=C[C@H](OC(=O)CC/C=C/C)[C@@H]2C | > 90 | > 50 | 97 | 78 | 8 | 40
8 | C=C(C)[C@@H]1C[C@@]2(C)C(=C[C@H](O)C[C@@H]2C)C[C@H]1OC(C)=O | > 90 | > 50 | 30 | – | – | –
9 | C=C(C)[C@@H]1C[C@@]2(C)C(=CC1=O)C[C@H](O)C[C@@H]2C | > 90 | > 50 | 16 | – | – | –
10 | CC(=O)O[C@H]1C(=O)C=C2C=C3OC(=O)C(C)=C3C[C@]2(C)[C@H]1C | > 90 | > 50 | 68 | – | 22 | –
11 | C/C=C/CCC(=O)O[C@H]1C=CC2=C[C@]3(O)OC(=O)C(CO)=C3C[C@]2(C)[C@H]1C | > 90 | > 50 | 63 | – | 26 | 20
12 | CC1=C2C[C@@]3(C)C(=CC(=O)C(O)=C3C)C=C2OC1=O | > 90 | > 50 | 16 | – | – | –
13 | C/C=C/CCC(=O)O[C@H]1C=CC2=C[C@]3(O)OC(=O)C(C)=C3C[C@]2(C)[C@H]1C | > 90 | > 50 | 92 | 72 | 15 | 42
14 | C/C=C/CCC(=O)O[C@H]1C=CC2=CC(=O)[C@H](/C(C=O)=C\OC)C[C@]2(C)[C@H]1C | > 90 | > 50 | 66 | – | 25 | 38
15 | C=C(C)[C@@H]1C[C@@]2(C)C(=CC1=O)C[C@H](OC(C)=O)C[C@@H]2C | > 90 | > 50 | 29 | – | – | –
16 | C=C(CO)[C@@H]1C[C@@]2(C)C(=C[C@H](O)C[C@@H]2C)C[C@H]1O | > 90 | > 50 | 15 | – | – | –
17 | CC1=C2C[C@@]3(C)C(=C[C@@H](O)[C@@H](O)[C@@H]3C)C=C2OC1=O | > 90 | > 50 | 23 | – | – | –
18 | C=C(C)[C@@H]1C[C@@]2(C)C(=C[C@H](O)C[C@@H]2C)C[C@H]1O | > 90 | > 50 | 24 | – | – | –
19 | CC1=C2C[C@]3(C)[C@@H](C)C=C[C@H](O)[C@]3(O)C=C2OC1=O | > 90 | > 50 | 12 | – | – | –
20 | C=C(C)[C@@H]1C[C@@]2(C)C(=CC(=O)C[C@@H]2C)C[C@H]1O | > 90 | > 50 | 4 | – | – | –
21 | C=C(C(=O)O)[C@@H]1C[C@@]2(C)C(=CC1=O)C=C[C@H](O)[C@@H]2C | > 90 | > 50 | 11 | – | – | –
22 | C=C(C)[C@@H]1C[C@@]2(C)C(=CC1=O)[C@H](O)[C@H](O)C[C@@H]2C | > 90 | > 50 | 22 | – | – | –
23 | CC1=C2C[C@]3(C)[C@@H](C)C=C[C@H](O)[C@@]3(O)C=C2OC1=O | > 90 | > 50 | 7 | – | – | –
24 | O=c1c(O)c(-c2ccc(O)c(O)c2)oc2cc(O)cc(O)c12 [QUERCETIN] | – | > 50 | – | – | 15 | –
